Reference: ChEMBL document CHEMBL4680127, “Rational design and Structure-Activity relationship of coumarin derivatives effective on HIV-1 protease and partially on HIV-1 reverse transcriptase” (Eur J Med Chem, 2020)

What was measured:
[1] = system: Human immunodeficiency virus 1; experiment: Antiviral activity against wild type HIV1 assessed as inhibitory effect on virus producing cells at 10 uM by cell based inhibition assay; format: functional
Method in brief: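 Late-stage single-round assay: compound at 10 μM was added to the medium of virus-producing cells 5 h after transfection and incubated 48 h. Pseudotyped virus from the supernatant then infected SupT1 cells for 48 h. Luciferase in the newly infected cells gave percent inhibition. Quadruplicate.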

[2] = target: Human immunodeficiency virus type 1 protease (Human immunodeficiency virus 1, UniProt Q72874); experiment: Inhibition of recombinant HIV1 protease measured assessed as hydrolysis of fluorogenic substrate by FRET assay
Method in brief: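 Wild-type HIV-1 protease activity was read by FRET. Each assay was run in triplicate. IC50 values are means (±1 standard deviation) from three independent experiments.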

[3] = system: Human immunodeficiency virus 1; experiment: Antiviral activity against wild type HIV1 assessed as inhibitory effect on virus infected cells at 10 uM by cell based inhibition assay; format: functional
Method in brief: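 Single-round assay of the early stage: SupT1 cells were first infected with pseudotyped HIV-1, then exposed to compound at 10 μM for 48 h. Luciferase activity was measured and expressed as percent inhibition.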

[4] = target: T1, Human immunodeficiency virus type 1 reverse transcriptase (Human immunodeficiency virus 1, UniProt Q72547); experiment: Inhibition of HIV-1 NL4-3 reverse transcriptase expressed in Escherichia coli assessed as polymerization by one-step real-time RT-PCR assay
[5] = target: T1, Human immunodeficiency virus type 1 reverse transcriptase; experiment: Inhibition of HIV-1BH10 reverse transcriptase expressed in Escherichia coli assessed as polymerization by one-step real time RT-PCR assay
[6] = system: Human immunodeficiency virus 1; experiment: Antiviral activity against wild type HIV1 infected in human SupT1 cells assessed as inhibitory effect at 100 nM by cell based inhibition assay; format: functional; settings: Human immunodeficiency virus 1, SUP-T1
Method in brief: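 1×10^6 SupT1 cells were infected with HIV-1 NL4-3 by spin infection, with 10 µg/mL polybrene and test agent at 100 nM present during infection. Activity is expressed as percent inhibition of viral growth.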

Row | Structure (SMILES) | inhibition at 10 µM [1] [%] | IC50 [2] [µM] | inhibition at 10 µM [3] [%] | IC50 [4] [µM] | IC50 [5] [µM] | inhibition at 0.1 µM [6] [%]
1 | O=C1Nc2ccc(Cl)cc2[C@@](C#CC2CC2)(C(F)(F)F)O1 [EFAVIRENZ] | 100 | – | – | – | – | –
2 | COc1ccc(S(=O)(=O)N(CC(C)C)C[C@@H](O)[C@H](Cc2ccccc2)NC(=O)c2cc3ccccc3oc2=O)cc1 | – | 0.0728 | 44.8 | 474 | – | –
3 | COc1ccc(S(=O)(=O)N(CC(C)C)C[C@@H](O)[C@H](Cc2ccccc2)NCc2cc(=O)oc3cc(O)ccc23)cc1 | 88.8 | 0.053 | – | – | – | –
4 | COc1ccc(S(=O)(=O)N(CC(C)C)C[C@@H](O)[C@H](Cc2ccccc2)NC(=O)c2cc3ccc(O)cc3oc2=O)cc1 | – | 0.0395 | 12.3 | 421 | – | –
5 | Cc1cc(=O)oc2cc(OC(=O)N[C@@H](Cc3ccccc3)[C@H](O)CN(CC(C)C)S(=O)(=O)c3ccc([N+](=O)[O-])cc3)ccc12 | – | 1.02 | – | – | > 1000 | –
6 | COc1ccc2c(CC(=O)N[C@@H](Cc3ccccc3)[C@H](O)CN(CC(C)C)S(=O)(=O)c3ccc(N)cc3)cc(=O)oc2c1 | – | 0.0154 | 7.72 | 411 | – | –
7 | COc1ccc2cc(C(=O)N[C@@H](Cc3ccccc3)[C@H](O)CN(CC(C)C)S(=O)(=O)c3ccc([N+](=O)[O-])cc3)c(=O)oc2c1 | – | 0.221 | 0.45 | – | > 1000 | –
8 | CC(C)CN(C[C@@H](O)[C@H](Cc1ccccc1)NC(=O)Cc1cc(=O)oc2cc(O)ccc12)S(=O)(=O)c1ccc(N)cc1 | 17.9 | 0.0379 | – | – | > 1000 | –
9 | COc1ccc(S(=O)(=O)N(CC(C)C)C[C@@H](O)[C@H](Cc2ccccc2)NC(=O)Oc2c3occc3cc3ccc(=O)oc23)cc1 | – | 0.12 | – | – | > 1000 | –
10 | Cc1ccnc2c1NC(=O)c1cccnc1N2C1CC1 [NEVIRAPINE] | – | – | – | – | – | 77
11 | COc1ccc(S(=O)(=O)N(CC(C)C)C[C@@H](O)[C@H](Cc2ccccc2)NC(=O)c2ccc3oc(=O)ccc3c2)cc1 | 99.5 | 0.00184 | 1.26 | 597 | – | –
12 | COc1ccc2c(CC(=O)N[C@@H](Cc3ccccc3)[C@H](O)CN(CC(C)C)S(=O)(=O)c3ccc([N+](=O)[O-])cc3)cc(=O)oc2c1 | – | 0.0558 | 43.7 | 373 | – | –
13 | CC(C)CN(C[C@@H](O)[C@H](Cc1ccccc1)NC(=O)Cc1cc(=O)oc2cc(O)ccc12)S(=O)(=O)c1ccc([N+](=O)[O-])cc1 | 73.4 | 0.0111 | 3.91 | 367 | – | –
14 | CC(C)CN(C[C@@H](O)[C@H](Cc1ccccc1)NC(=O)Cc1cc(=O)oc2cc(N(C)C)ccc12)S(=O)(=O)c1ccc(N)cc1 | – | 0.0751 | 18.4 | 572 | – | –
15 | CC(C)CN(C[C@@H](O)[C@H](Cc1ccccc1)NC(=O)c1ccc2oc(=O)ccc2c1)S(=O)(=O)c1ccc([N+](=O)[O-])cc1 | 98.5 | 0.0026 | – | – | > 1000 | –
16 | CC(C)CN(C[C@@H](O)[C@H](Cc1ccccc1)NCc1cc(=O)oc2cc(O)ccc12)S(=O)(=O)c1ccc([N+](=O)[O-])cc1 | 73.2 | 0.14 | – | – | – | –
17 | COc1ccc(S(=O)(=O)N(CC(C)C)C[C@@H](O)[C@H](Cc2ccccc2)NC(=O)Cc2cc(=O)oc3cc(N(C)C)ccc23)cc1 | – | 0.211 | 43.8 | 355 | – | –
18 | CC(C)CN(C[C@@H](O)[C@H](Cc1ccccc1)NC(=O)c1cc2ccc(O)cc2oc1=O)S(=O)(=O)c1ccc(N)cc1 | – | 0.0277 | 27 | 554 | – | –
19 | CC(C)CN(C[C@@H](O)[C@H](Cc1ccccc1)NC(=O)Cc1cc(=O)oc2cc(N(C)C)ccc12)S(=O)(=O)c1ccc([N+](=O)[O-])cc1 | – | 0.276 | 14.7 | – | > 1000 | –
20 | COc1ccc2cc(C(=O)N[C@@H](Cc3ccccc3)[C@H](O)CN(CC(C)C)S(=O)(=O)c3ccc(N)cc3)c(=O)oc2c1 | – | 0.102 | 23.2 | 706 | – | –
21 | COc1ccc(S(=O)(=O)N(CC(C)C)C[C@@H](O)[C@H](Cc2ccccc2)NC(=O)Oc2ccc3c(C)cc(=O)oc3c2)cc1 | – | 0.16 | – | – | > 1000 | –
22 | COc1ccc(S(=O)(=O)N(CC(C)C)C[C@@H](O)[C@H](Cc2ccccc2)NC(=O)Cc2cc(=O)oc3cc(OC)ccc23)cc1 | – | 0.0155 | 17.7 | 242 | – | –
23 | COc1ccc(S(=O)(=O)N(CC(C)C)C[C@@H](O)[C@H](Cc2ccccc2)NC(=O)c2cc3ccc(OC)cc3oc2=O)cc1 | – | 0.0467 | 8.28 | 370 | – | –
24 | COc1ccc(S(=O)(=O)N(CC(C)C)C[C@@H](O)[C@H](Cc2ccccc2)NC(=O)Cc2cc(=O)oc3cc(O)ccc23)cc1 | 82.9 | 0.00162 | – | 459 | – | 45.5
25 | CC(C)CN(C[C@@H](O)[C@H](Cc1ccccc1)NC(=O)c1cc2ccccc2oc1=O)S(=O)(=O)c1ccc([N+](=O)[O-])cc1 | – | 0.298 | 27.1 | – | > 1000 | –
26 | CC(C)CN(C[C@@H](O)[C@H](Cc1ccccc1)NC(=O)c1cc2ccc(O)cc2oc1=O)S(=O)(=O)c1ccc([N+](=O)[O-])cc1 | 74 | 0.0621 | 91 | 189 | – | –
27 | CC(C)CN(C[C@@H](O)[C@H](Cc1ccccc1)NC(=O)c1cc2ccccc2oc1=O)S(=O)(=O)c1ccc(N)cc1 | – | 0.156 | 1.34 | 75.3 | – | –
28 | CC(C)CN(C[C@@H](O)[C@H](Cc1ccccc1)NC(=O)c1ccc2oc(=O)ccc2c1)S(=O)(=O)c1ccc(N)cc1 | 98.7 | 0.0004 | 5.61 | 398 | – | –
29 | CC(C)CN(C[C@@H](O)[C@H](Cc1ccccc1)NC(=O)O[C@H]1CO[C@H]2OCC[C@H]21)S(=O)(=O)c1ccc(N)cc1 | 30.8 | – | – | – | – | –
30 | CC(C)CN(C[C@@H](O)[C@H](Cc1ccccc1)NC(=O)Oc1c2occc2cc2ccc(=O)oc12)S(=O)(=O)c1ccc([N+](=O)[O-])cc1 | – | 1.53 | – | – | > 1000 | –
